ChEMBL document CHEMBL4414545, “Beta-Glucuronidase Catalyzes Deconjugation and Activation of Curcumin-Glucuronide in Bone” (J Nat Prod, 2019)
Calls of active or inactive are those of the source. No cut-off for these calls is given here.

Key:
Klotho = target: T1, Klotho (Homo sapiens, UniProt Q9UEF7); assay: Prodrug conversion assessed as recombinant human alpha-klotho mediated curcumin-glucuronide hydrolysis incubated for 24 hrs by LC-MS analysis; assay type: ADME
T1 sequence (Q9UEF7 whole entry): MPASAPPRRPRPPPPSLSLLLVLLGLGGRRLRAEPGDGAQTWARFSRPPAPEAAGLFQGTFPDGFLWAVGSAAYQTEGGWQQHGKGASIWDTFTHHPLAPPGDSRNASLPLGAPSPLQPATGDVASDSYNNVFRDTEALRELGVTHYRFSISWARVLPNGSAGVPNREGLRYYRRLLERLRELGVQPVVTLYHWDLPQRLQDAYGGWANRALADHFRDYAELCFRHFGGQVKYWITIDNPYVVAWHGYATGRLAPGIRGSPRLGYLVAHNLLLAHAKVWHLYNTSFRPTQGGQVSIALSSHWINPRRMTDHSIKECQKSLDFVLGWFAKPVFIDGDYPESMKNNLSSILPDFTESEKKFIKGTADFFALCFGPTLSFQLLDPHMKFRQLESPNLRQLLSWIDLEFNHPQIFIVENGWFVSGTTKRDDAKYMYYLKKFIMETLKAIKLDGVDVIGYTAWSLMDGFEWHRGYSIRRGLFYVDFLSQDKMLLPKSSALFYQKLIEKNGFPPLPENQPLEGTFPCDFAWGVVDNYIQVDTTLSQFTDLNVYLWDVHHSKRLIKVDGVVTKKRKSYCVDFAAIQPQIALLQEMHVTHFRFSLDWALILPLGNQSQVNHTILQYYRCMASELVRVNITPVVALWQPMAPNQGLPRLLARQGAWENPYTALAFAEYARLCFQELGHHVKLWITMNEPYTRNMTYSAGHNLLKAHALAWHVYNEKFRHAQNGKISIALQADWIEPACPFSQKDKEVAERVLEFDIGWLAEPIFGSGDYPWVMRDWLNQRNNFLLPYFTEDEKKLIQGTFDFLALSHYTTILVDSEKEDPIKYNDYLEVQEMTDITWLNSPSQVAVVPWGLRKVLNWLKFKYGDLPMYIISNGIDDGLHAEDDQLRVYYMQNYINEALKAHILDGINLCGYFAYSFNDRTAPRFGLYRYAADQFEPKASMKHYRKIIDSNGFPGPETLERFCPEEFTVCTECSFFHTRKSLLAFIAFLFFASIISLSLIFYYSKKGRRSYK
Outline: (§1)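 Recombinant human GUSB or α-klotho, 5 μg/mL (15 nM or 45 nM active enzyme), was incubated with curcumin-glucuronide (459 nM) for 24 h at 37°C at pH 5 in enzyme-optimized buffer. Reactions were stopped with HCl and extracted by HLB. Remaining glucuronide and formed aglycone were measured by LC/MS and expressed as % of enzyme-free control, n=3/group.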

RAW264.7 = assay: Inhibition of RANKL-induced osteoclastogenesis in murine RAW264.7 cells assessed as formation of TRAP positive multinucleated osteoclasts at 30 uM pretreated for 4 hrs followed by RANKL addition measured after 72 hrs; assay type: functional, cell-based; conditions: Mus musculus
Outline: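 RAW 264.7 cells, used within 10 passages, were seeded at 5×10^3/well in DMEM with 10% FBS and allowed to adhere overnight at 37°C. Cells were pretreated 4 h with aglycone curcumin or curcumin-glucuronide, then given RANKL (50 ng/mL final) for 72 h. TRAP-positive multinucleated osteoclasts were counted, n=4/group.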

Beta-glucuronidase [1] = target: T2, Beta-glucuronidase (Mus musculus, UniProt P12265); assay: Prodrug conversion in C57BL/6J mouse bone marrow assessed as beta-glucuronidase mediated stabilization of aglycone curcumin at 0.5 uM administered via oral gavage incubated for 30 mins followed by resuspension in sodium acetate buffer at pH 5 measured after 2 hrs in presence of saccharolactone by LC-MS analysis; assay type: ADME; conditions: in vivo, pH 5, 0.5 µM
T2 sequence (P12265 whole entry): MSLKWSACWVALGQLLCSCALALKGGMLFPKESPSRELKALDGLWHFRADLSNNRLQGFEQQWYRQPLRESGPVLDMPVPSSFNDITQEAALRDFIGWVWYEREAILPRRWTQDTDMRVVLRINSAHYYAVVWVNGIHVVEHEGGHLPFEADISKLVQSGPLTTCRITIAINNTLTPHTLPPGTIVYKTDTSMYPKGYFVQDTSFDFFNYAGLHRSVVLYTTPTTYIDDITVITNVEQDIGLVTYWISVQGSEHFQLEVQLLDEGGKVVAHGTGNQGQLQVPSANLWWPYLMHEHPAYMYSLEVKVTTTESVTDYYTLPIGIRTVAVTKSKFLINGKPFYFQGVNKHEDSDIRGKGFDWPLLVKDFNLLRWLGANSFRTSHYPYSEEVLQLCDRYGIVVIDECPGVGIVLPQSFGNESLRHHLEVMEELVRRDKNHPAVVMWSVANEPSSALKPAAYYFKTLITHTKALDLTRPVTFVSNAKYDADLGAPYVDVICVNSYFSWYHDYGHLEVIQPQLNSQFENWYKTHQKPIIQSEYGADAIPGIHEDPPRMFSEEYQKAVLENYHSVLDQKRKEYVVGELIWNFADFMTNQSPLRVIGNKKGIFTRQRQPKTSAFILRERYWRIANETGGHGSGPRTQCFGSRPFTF

Beta-glucuronidase [2] = target: T3, Beta-glucuronidase (Homo sapiens, UniProt P08236); assay: Prodrug conversion assessed as recombinant human C-terminal His6-tagged beta-glucuronidase mediated curcumin-glucuronide hydrolysis incubated for 24 hrs by LC-MS analysis; assay type: ADME; conditions: isolated protein; outline: as §1
T3 sequence (P08236 whole entry): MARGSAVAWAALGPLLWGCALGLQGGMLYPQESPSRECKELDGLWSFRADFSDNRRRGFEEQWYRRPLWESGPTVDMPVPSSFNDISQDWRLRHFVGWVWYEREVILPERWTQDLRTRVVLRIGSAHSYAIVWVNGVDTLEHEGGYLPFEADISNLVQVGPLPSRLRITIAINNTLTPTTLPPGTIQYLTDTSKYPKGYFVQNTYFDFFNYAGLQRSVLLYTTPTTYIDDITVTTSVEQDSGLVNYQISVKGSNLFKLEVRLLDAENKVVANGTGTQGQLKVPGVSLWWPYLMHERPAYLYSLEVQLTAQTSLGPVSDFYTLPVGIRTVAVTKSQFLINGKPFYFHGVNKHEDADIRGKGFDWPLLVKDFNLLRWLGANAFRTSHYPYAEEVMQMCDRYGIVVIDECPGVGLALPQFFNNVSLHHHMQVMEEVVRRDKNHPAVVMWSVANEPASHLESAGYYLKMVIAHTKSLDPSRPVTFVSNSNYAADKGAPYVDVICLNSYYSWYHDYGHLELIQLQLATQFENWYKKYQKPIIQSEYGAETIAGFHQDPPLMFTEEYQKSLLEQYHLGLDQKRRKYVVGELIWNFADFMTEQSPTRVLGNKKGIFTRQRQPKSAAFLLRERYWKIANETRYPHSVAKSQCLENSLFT

SMILES: COc1cc(/C=C/C(=O)CC(=O)/C=C/c2ccc(O[C@@H]3O[C@H](C(=O)O)[C@@H](O)[C@H](O)[C@H]3O)c(OC)c2)ccc1O
- Drug metabolism (Klotho): 75%
- inhibition (RAW264.7): inactive
- Drug metabolism (Beta-glucuronidase [1]): Metabolite_Detected
- Drug metabolism (Beta-glucuronidase [2]): > 99%
